KLF5 inhibitor = inhibitors of KLF5 expression | DLD-1 KLF5 promoter-luciferase reporter, luminescence | inhibition, % at 5 µM | hit rate 0.23% among 290,000 | AID 1700;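 active = inhibition above a per-plate limit of that plate's mean compound inhibition plus 3 SD, cut at about 60% in these data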;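 note: higher means less KLF5 promoter-driven luciferase light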
T cruzi repl = blocks replication of Trypanosoma cruzi; T. cruzi beta-gal in NIH3T3, luminescence, 90 h; inhibition, % (concentration not given with the values); hit rate 1.4% among 300,000;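 active = mean inhibition across valid replicates above about 55%, limit read from the data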;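 note: signal also drops with host cell toxicity which is not excluded here; higher percent means less beta-gal luminescence so fewer parasites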
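System – NIH/3T3 host cells with β-galactosidase reporter T. cruzi · Doses – single 50 nL compound addition per well in DMSO · Reagent – 5000 T. cruzi trypomastigotes/well · Medium – Low-serum DMEM with 2% FBS · Timing – ≥90 h infection period, 3 h prior cell attachment · Evaluation – parasite load inhibition, % · Technique – GalScreen luminescence, 60 min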
Bfl-1 A1 inh = inhibitors of the anti-apoptotic protein A1, read as caspase activation; MEF A1-2A-BIM cells, Caspase-Glo 3/7 luminescence, 3 h; percent of clofoctol response, vehicle zero; caspase activation, % (concentration not given with the values); hit rate 0.066% among 330,000;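 active = over half of replicate activation scores above 10%, or exactly half above 10 with the replicate mean above 10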
Beta apoptosis = blocks beta cell apoptosis; hit rate 0.8% among 300,000; INS-1E cytokine-induced death, ATP luminescence, 48 h; percent of positive-control rescue, neutral wells zero; protection from apoptosis, % (no concentration beside the values);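 active = Every replicate reaches about 75%, or at least half do and their mean reaches it too, limit read from the data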;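 note: higher means more ATP so stronger rescue from cytokine killing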
HIF act = HIF pathway transcriptional activation | U2OS HRE-luciferase reporter, luminescence; normalized: DMSO 0%, desferrioxamine 100% | activation, % at 7.5 µM (by protocol) | hit rate 0.32% among 300,000 | AID 1910;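 active = mean activation of at least 10% of the iron chelator positive control signal, with at least half of replicates also reaching 10%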
Each line names hits and unclear results; the compound was inactive in the other large screens. Hits are enriched below; roughly 2.3% of the tested compounds scored in any of these assays.

Brc1ccc(C2C3=C(Nc4ncnn42)c2ccccc2OC3c2ccncc2)cc1 (centres undefined)	T cruzi repl 60
Cc1cccc(Cl)c1OCCCCn1ccnc1	T cruzi repl 66
Cc1ccc(N(CC(=O)NCc2ccc(F)cc2)S(=O)(=O)c2c(C)n[nH]c2C)cc1	none
N=c1c2c(-c3ccccc3)c(-c3ccccc3)n(Cc3ccco3)c2ncn1Cc1ccco1	T cruzi repl 56.8
O=C([O-])c1cc(-c2ccccc2)cc(-c2ccccc2)[n+]1Cc1ccccc1	Beta apoptosis 122 (no result: KLF5 inhibitor)
Cc1cc(C(=O)N/N=C/c2cc(Br)cc(Br)c2OC(=O)c2ccccc2)n[nH]1	Beta apoptosis 94
CN(C)S(=O)(=O)c1cccc(N=C2NN=C(c3ccccc3)CS2)c1	Beta apoptosis 91 (no result: T cruzi repl, HIF act)
O=c1[nH]c2ccccc2cc1CN(Cc1cccnc1)S(=O)(=O)c1ccc([N+](=O)[O-])cc1	T cruzi repl 55.6 (no result: Beta apoptosis)
COc1cccc(CC(=O)OCC(=O)NCC(=O)Nc2cccc(C)c2C)c1	none (no result: KLF5 inhibitor)
c1ccc(COc2ccc(OCCCCN3CCCCC3)cc2)cc1	none
OC(CN1CCN(C(c2ccccc2)c2ccccc2)CC1)c1ccccc1 (centres undefined)	none
CSc1ccccc1NC(=O)c1cc(-c2cccnc2)nc2ccc(Br)cc12	T cruzi repl 69
O=c1c2ccccc2nc2n1CCCCC2	none
COc1ccc(NC(=O)CCCN2C(=O)CN(C)C2=O)cc1Cl	none (no result: KLF5 inhibitor, T cruzi repl, HIF act)
CN1CCN(c2ncnc3sc(-c4ccccc4)cc23)CC1	T cruzi repl 74
FC(F)(F)c1cccc(Sc2cc(C(F)(F)F)nc(-c3ccccn3)n2)c1	none
Cc1cccc(/C=C/C(=O)c2ccc([N+](=O)[O-])o2)c1	Beta apoptosis 117 (no result: KLF5 inhibitor)
CN1CCC(N(C)C(=O)c2ccccc2Nc2ccc(SC(F)F)cc2)CC1	T cruzi repl 59 (no result: HIF act)
Cc1cc(C)cc(C(=O)Nc2nnc(SCC(=O)NCC3CCCO3)s2)c1 (centres undefined)	none
Cc1cc(C)n(-c2nc(SCCN(C)C)c3c4c(sc3n2)COC(C)(C)C4)n1	T cruzi repl 65
COc1cccc2c1OCC(C(=O)O)C2 (centres undefined)	none (no result: Beta apoptosis)
Cc1nn(C(C)C)c(C)c1CN1CCCC(CCC(=O)NCc2ccccc2F)C1 (centres undefined)	T cruzi repl 58
c1cncc(-c2nnc(-c3cccnc3)nn2)c1	Beta apoptosis 108
Fc1ccccc1Cc1noc(CN2CCN(Cc3ccc4c(c3)OCO4)CC2)n1	T cruzi repl 60
O=[N+]([O-])c1ccc(Sc2nc3ccccc3o2)c([N+](=O)[O-])c1	T cruzi repl 55
CC1C(=O)CC(c2ccc([N+](=O)[O-])cc2)NC1c1ccc([N+](=O)[O-])cc1 (centres undefined)	none
O=C(/C=C/c1ccccc1)NC(NC(=S)Nc1ccc(Cl)cc1)C(Cl)(Cl)Cl (centres undefined)	T cruzi repl 72.0
COc1ccc(N2CCN(c3oc(COc4ccccc4)nc3C#N)CC2)cc1	none (no result: T cruzi repl, HIF act)
CN(Cc1ccccn1)C(=O)C1CCC(=O)N(Cc2cccc(C(F)(F)F)c2)C1 (centres undefined)	none
Cc1ccccc1OC1C(=O)N(Cc2ccc3c(c2)OCO3)C1c1sccc1C (centres undefined)	Beta apoptosis 79
N#Cc1ccc(CN2CCN(C(=O)CCNS(=O)(=O)c3ccc(F)c(Cl)c3)CC2)cc1	none (no result: KLF5 inhibitor, T cruzi repl, HIF act)
CC(C)c1ccc(/C=N/Nc2cc(N3CCOCC3)nc(N3CCOCC3)n2)cc1	none (no result: T cruzi repl, HIF act)
CCc1nc2ccc(C(=O)N3CCN(c4ccc([N+](=O)[O-])cc4)CC3)cc2nc1CC	none
Cc1ccc(C)c(NC(=O)COC(=O)c2ccc3c(c2)OCCO3)c1	none (no result: KLF5 inhibitor, T cruzi repl, HIF act)
c1ccc2c(c1)ncn2CCCOc1ccc2c(c1)CCC2	none
Cc1ccc(CSc2nnc(CCCCCNC(=O)OC(C)(C)C)o2)cc1	HIF act 14.5
O=C(CN1C(=O)COc2ccc(S(=O)(=O)N3CCCCC3)cc21)NCc1ccccc1Cl	none
Cc1cccc2sc(N(CCN(C)C)C(=O)C3CCN(S(=O)(=O)c4cccs4)CC3)nc12	T cruzi repl 57.3 (no result: KLF5 inhibitor)
CC1CCCCC1NC(=O)c1c(O)nc2ccccn2c1=O (centres undefined)	none (no result: KLF5 inhibitor, Beta apoptosis)
CCOc1ncccc1C(=O)N1CCN(S(=O)(=O)c2ccccc2)CC1	none
COc1ccc(NC(=O)C23CC4CC(CC(Cl)(C4)C2)C3)cc1S(=O)(=O)N1CCOCC1	none (no result: KLF5 inhibitor, T cruzi repl, HIF act)
CCN1/C(=C/c2ccc3cc(C)cc(C)c3[n+]2CC)Sc2cc(C)ccc21	none (no result: T cruzi repl, Bfl-1 A1 inh, Beta apoptosis, HIF act)
CCCCOc1ccc(-c2cc(C(=O)NNC(=S)NCC)c3ccccc3n2)cc1	Beta apoptosis 80
COc1ccc(COC(=O)c2cccc(S(=O)(=O)N3CCCC3)c2)cc1F	none
Nc1ccc(C(=O)N2CCCC2)cc1	none
CC1=NN(c2nc3ccccc3[nH]2)C(=O)/C1=C/N(C)C	Beta apoptosis 113.5 (no result: T cruzi repl, HIF act)
CCCCn1cnc2c(c(-c3ccccc3)c(-c3ccccc3)n2Cc2ccco2)c1=N	Beta apoptosis 113.6
CC(=O)Nc1ccc(S(=O)(=O)N2CC3(C)CC2CC(C)(C)C3)cc1 (centres undefined)	none
C/C(=N\NC(N)=S)C1=CCC2C3CC[C@H]4CC(O)CC[C@]4(C)C3CC[C@]12C (some centres undefined)	T cruzi repl 60.5 (no result: Beta apoptosis)
N#Cc1ccccc1S(=O)(=O)N1CCN(C(=O)C2CCC2)CC1	none (no result: KLF5 inhibitor)
Cc1cc2ccccc2n1CCNC(=O)C(C)Oc1ccccc1 (centres undefined)	T cruzi repl 63
CN1C/C(=C/c2ccsc2)C(=O)/C(=C/c2ccsc2)C1	T cruzi repl 56
O=C(NCCCN1CCN(CCCNC(=O)c2cccc([N+](=O)[O-])c2)CC1)c1cccc([N+](=O)[O-])c1	T cruzi repl 56
COc1ccccc1CN1CCN(Cc2nc(-c3ccccc3)no2)CC1	none
COc1ccc(-c2nnc(NC(=O)c3ccc(S(=O)(=O)N4COCC4(C)C)cc3)o2)cc1	T cruzi repl 62.2 (no result: Beta apoptosis)
CC1=CC(C)(C)Nc2ccccc21	T cruzi repl 75
Cc1onc(-c2ccccc2)c1C(=O)NC(=S)NNC(=O)c1ccc(O)cc1O	Beta apoptosis 91
O=C(NS(=O)(=O)N1CCOCC1)C1=C(N2CCCC2)COC1=O	none (no result: KLF5 inhibitor, T cruzi repl, HIF act)
CCC[C@@H](CNC)NC[C@H](Cc1ccccc1)NCCCCc1ccccc1	none
COc1ccc2[nH]c(C)c(CCN(Cc3cccs3)C(=S)Nc3ccc(F)cc3)c2c1	T cruzi repl 55
O=C(Nc1cccnc1)c1cccc(-c2cc3ccccc3oc2=O)c1	none
NC(=S)NN=C(Cc1ccccc1)Cc1ccccc1	T cruzi repl 60
Cc1ccc(N=C2C(=O)Nc3ccccc32)cc1	none
Cc1ccccc1/C=C/C(=O)c1ccc([N+](=O)[O-])o1	Bfl-1 A1 inh 11, Beta apoptosis 122 (no result: KLF5 inhibitor)
CCCN(CCC)S(=O)(=O)c1ccc(C(=O)Nc2nnc(-c3cccc(OC)c3)o2)cc1	none
CC(=O)Nc1ccc(S(=O)(=O)N[C@@H](C)C(=O)OCC(=O)NC2CCCC2)cc1	none (no result: KLF5 inhibitor, T cruzi repl, HIF act)
Cc1nn(Cc2ccc(Cl)cc2)c(C)c1NC(=O)c1cc(-c2ccc3c(c2)OCO3)on1	T cruzi repl 56
CCc1ccc(C(=O)CCC(=O)Nc2ccc(OC)c(S(=O)(=O)N3CCCCC3)c2)cc1	none (no result: KLF5 inhibitor, T cruzi repl, HIF act)

Screens (PubChem BioAssay)
